Assay outcomes: PubChem BioAssay, Johns Hopkins Ion Channel Center
Kir21 block: inhibitors of mouse Kir2.1 inward-rectifier potassium channel | Inward rectifier potassium channel 2 (Mus musculus), P35561 | HEK293-Kir2.1, FluxOR thallium flux fluorescence; stronger effect = lower value | B-score at 10 µM | actives 0.85% (n = 310,000) | AID 1672, 2009;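 active = fluorescence ratio B-score at or below minus 3 SD of library scores, with starting-brightness B-score within 2 SD, cut at about -4.2 in these data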;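 also: channel flux triggered by added potassium and thallium sulfate stimulus; B-score of peak minus minimum fluorescence over baseline after thallium stimulus; more negative B-score means stronger Kir2.1 block with less thallium influx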
KCNQ1 inh: inhibitors of human KCNQ1 channel, primary screen, cell-based, thallium flux, high-throughput; CHO-K1 KCNQ1, FluxOR thallium flux fluorescence; stronger effect = higher value; AID 2642, 2010; actives 1.3% (n = 310,000); B-score at 10 µM; Potassium voltage-gated channel subfamily KQT member 1 (Homo sapiens), P51787;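 active = compounds whose thallium flux B-score, printed positive for inhibition, exceeds three library SD while starting fluorescence stays within three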;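 also: channel opened by potassium depolarization with thallium stimulus after 20 min compound exposure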
KCNK9 inh: KCNK9 potassium channel inhibitors, primary screen, HEK293 cells, thallium flux. Potassium channel subfamily K member 9 (Homo sapiens), Q9NPC2. actives 1.2% (n = 310,000). FluxOR thallium flux fluorescence; stronger effect = lower value. B-score at 10 µM;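 active = ratio B-score over 3 SD below the library mean, with starting fluorescence within 5 SD of its mean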;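 also: negative B-score means less thallium flux so channel inhibition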
hERG protect: hERG rescue from dofetilide block, primary screen, cell-based, CHO-hERG, FluxOR thallium flux, dofetilide IC70; dofetilide IC70 present; activation (rescue from dofetilide block), less the hit threshold, % at 10 µM; actives 0.51% (n = 310,000);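 active = activation above the mean of controls blocked by dofetilide plus 5 SD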;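 also: thallium influx through hERG after potassium depolarization seen as dye fluorescence rise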
KCNQ1 act: potentiators or activators of KCNQ1 channel, primary screen, cell-based, thallium flux, high-throughput | AID 2648, 2010 | Potassium voltage-gated channel subfamily KQT member 1 (Homo sapiens), P51787 | CHO-K1 KCNQ1, thallium flux FluxOR fluorescence; stronger effect = higher value | actives 0.35% (n = 310,000) | B-score at 10 µM;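 active = fluorescence ratio B-score, a plate-corrected score, at least three library SD, with initial intensity B-score within 5 SD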
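Test system: CHO-K1 cells stably expressing KCNQ1 / Medium: assay buffer / Also added: depolarizing K+/Tl+ stimulus, K2SO4 and Tl2SO4 each 12.5 mM in 5x stock / Incubation: 90 min dye loading and 20 min compound exposure, both at room temperature / Signal: thallium influx via FluxOR fluorescence, kinetic imaging / Evaluation: B score of baseline-normalized fluorescence ratio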
KCNK3 block: human KCNK3 channel inhibitors, primary screen, CHO cells, FluxOR thallium flux, B-score. Potassium channel subfamily K member 3 (Homo sapiens), O14649. FluxOR fluorescence; stronger effect = lower value. B-score at 10 µM. actives 0.84% (n = 340,000). AID 602410, 2012;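 active = B-score under library mean minus 4 SD, starting fluorescence ratio at most library mean plus 5 SD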;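 also: more negative B-score means stronger inhibition of thallium flux through KCNK3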
Target sequence (O14649 whole entry, looked up): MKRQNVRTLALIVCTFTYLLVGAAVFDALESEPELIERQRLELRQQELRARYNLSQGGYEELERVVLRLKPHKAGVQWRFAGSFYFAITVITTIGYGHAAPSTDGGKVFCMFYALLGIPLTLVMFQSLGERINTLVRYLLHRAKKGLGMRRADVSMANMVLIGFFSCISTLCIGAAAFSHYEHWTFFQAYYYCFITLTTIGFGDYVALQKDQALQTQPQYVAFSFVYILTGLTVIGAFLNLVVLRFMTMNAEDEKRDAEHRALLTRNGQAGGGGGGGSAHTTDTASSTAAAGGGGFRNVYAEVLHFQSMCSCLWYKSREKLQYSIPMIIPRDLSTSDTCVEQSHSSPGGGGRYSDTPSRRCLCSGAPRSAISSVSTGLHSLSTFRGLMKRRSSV
KCNK9 inh conf: KCNK9 potassium channel inhibitors, confirmation, HEK293 cells, thallium flux, duplicate. shares compounds with KCNK9 inh. FluxOR thallium flux fluorescence. inhibition, % at 10 µM. actives 43% (n = 4,900);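 active = thallium signal inhibited by more than 5 SD of the compound-free buffer control wells, on both duplicate plates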
Kir2-1 spec: mouse Kir2.1 channel inhibition, confirmation, selectivity assay for KCNK9 modulator project, cell-based, HEK293, thallium flux; inhibition, % at 10 µM; shares compounds with KCNK9 inh; Kir2.1 cells, FluxOR thallium flux fluorescence; AID 492993, 2010; actives 4% (n = 4,900);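 active = thallium signal drop more than 5 SD beyond the mean of the no-compound control wells, seen in both duplicate plates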;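 also: signal is fluorescence rise after thallium addition divided by baseline fluorescence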
HEK293 Tl ctr: thallium flux in non-induced HEK293 cells, confirmation, counter-screen for KCNK9 inhibitor project, cell-based, second counter screen, non-induced KCNK9-HEK293 | shares compounds with KCNK9 inh | FluxOR thallium flux | inhibition, % at 10 µM | actives 40% (n = 4,900) | AID 492997, 2010;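 active = thallium signal drop beyond 5 SD of the untreated control mean, on both duplicate plates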
Hits are given with their value; 0 = inactive; - = not tested or not shown. A selection: hits, their analogues and other compounds. The true share with any hit is near 3.7%.

SMILES	Kir21 block	KCNQ1 inh	KCNK9 inh	hERG protect	KCNQ1 act	KCNK3 block	KCNK9 inh conf	Kir2-1 spec	HEK293 Tl ctr
COc1cccc(C(=O)Nc2cc(Cl)c(O)c(Cl)c2)c1	0	0	0	0	0	0	-	-	-
COC(=O)c1ccccc1NC(=O)C1CCCN(S(=O)(=O)c2ccc(F)cc2)C1 (stereo not drawn)	0	0	0	0	0	0	0	0	0
Cc1cccc(N(CC(=O)NC2CCCCC2)C(=O)CCCC(=O)Nc2ccccn2)c1C	0	0	0	0	0	0	-	-	-
CCSc1nnc([C@H](Cc2ccccc2)NC(=O)OC(C)(C)C)o1	0	0	0	0	0	0	-	-	-
CC1(c2ccccc2)CC(C)(C)N2C(=O)C(=O)c3cccc1c32 (stereo not drawn)	0	0	0	0	0	0	0	0	0
N#CN(Cc1ccccc1)Cc1ccccc1	0	0	0	0	0	0	-	-	-
Cc1ccc(-n2cc(CNCCc3cscn3)c(-c3ccc(F)cc3)n2)cc1	0	0	0	0	0	0	-	-	-
CNc1nnc(CSc2nc(C)cc(C)n2)s1	0	0	0	0	0	0	36%	0	0
COc1ccc(C(=O)NCC2CCCCC2)cc1S(=O)(=O)N1CCOCC1	-	-	-	-	-	0	-	-	-
CC(C)[C@H](NC(=O)c1ccccc1Cl)C(=O)Nc1ccc(S(=O)(=O)Nc2nccs2)cc1	-	-	-	-	-	0	-	-	-
Cc1ccc(Nc2cc(C)nc3ncnn23)cc1	0	0	0	0	0	0	-	-	-
COc1ccc(-n2c(SCCC#N)nnc2-c2cc(Cl)ccc2OC)cc1Cl	0	0	-11.3	0	0	0	29.0%	0	41.0%
O=C(O)C1(c2ccccc2)CCN(S(=O)(=O)c2ccccc2)CC1	0	0	0	0	0	0	-	-	-
O=S(=O)(c1cccs1)N1CCN(CCc2ccccc2)CC1	0	0	0	0	0	0	-	-	-
CC(C)CCN(CCC(C)C)CC(O)Cn1c2ccccc2c(=O)c2ccccc21 (stereo not drawn)	0	0	-8.1	0	0	0	42%	0	28%
C/C(=N\NC(=O)c1ccccc1O)C1C(=O)c2ccccc2C1=O	0	11	0	0	0	0	0	0	24%
CC(C)(C)S(=O)N1Cc2cn(Cc3ccccc3)c(=O)cc2[C@@H]1CCO (stereo partly drawn)	-	-	-	-	-	0	-	-	-
Cc1ccc(NS(=O)(=O)c2cc(C(=O)NCCSc3ccc(C)cc3)ccc2C)cc1	0	0	0	0	0	0	0	0	0
Cc1cc(C)cc(NC(=O)CSc2nc3ccccc3nc2N2CCCC2)c1	0	0	0	0	0	0	-	-	-
CCOC(=O)C1CCN(c2c([N+](=O)[O-])c(C(Cl)Cl)nn2-c2ccccc2)CC1	0	0	0	0	0	0	0	0	0
COc1cc(/C=C2\C(=N)N3N=C(S(C)(=O)=O)SC3=NC2=O)cc(OC)c1OCCOc1cccc(C)c1	0	0	0	0	0	0	0	0	0
CC(=O)c1ccc(OCC(C)Oc2ccc(C#N)cc2)cc1 (stereo not drawn)	0	0	0	0	0	0	-	-	-
Cc1ccc(-c2csc(N(CC3CCCO3)C(=O)c3ccco3)n2)cc1 (stereo not drawn)	0	0	-8.6	0	0	0	43%	0	34%
COc1cccc(NC(=O)N2CCN(c3nc(-c4cccc(OC)c4)cs3)CC2)c1	0	0	0	0	0	0	-	-	-
O=C(COC(=O)Cc1n[nH]c(=O)c2ccccc12)NNC(=O)c1ccc(Cl)cc1	-	-	-	-	-	0	-	-	-
SMILES	Kir21 block	KCNQ1 inh	KCNK9 inh	hERG protect	KCNQ1 act	KCNK3 block	KCNK9 inh conf	Kir2-1 spec	HEK293 Tl ctr
COc1ccc(N2CCN(C(=O)c3ccccc3F)CC2)c([N+](=O)[O-])c1	0	0	0	0	0	0	-	-	-
c1ccc(OCCN2CCN(Cc3nc(-c4ccc5c(c4)OCO5)no3)CC2)cc1	0	0	0	0	0	0	0	0	0
COc1ccc(C)cc1NC1=C(Cl)C(=O)N(C2CCCCC2)C1=O	0	0	-17	0	0	0	64%	0	44%
Cc1nc(SCC(=O)NCC2CCCO2)c2c(C)c(C)sc2n1 (stereo not drawn)	-	-	-	-	-	0	-	-	-
CCOc1ccccc1N1CC(O)=C(c2nc3ccccc3s2)C1=N	0	0	0	0	0	0	-	-	-
Cn1c(Sc2ccc(Br)cc2)c(C=O)c2ccccc21	0	0	-9.46	0	0	0	43.5%	36.5%	52.0%
C/C(=N\NC(=O)c1ccc(O)cc1)c1ccc(NC(=O)Cc2ccccc2)cc1	0	0	0	0	0	0	-	-	-
CCN(CC)c1ccc(/C=N/N2CCN(Cc3ccccc3)CC2)cc1	0	0	0	0	0	0	0	0	0
C=CC[n+]1c(-c2ccc(Cl)cc2Cl)csc1Nc1c(C)n(C)n(-c2ccccc2)c1=O	0	0	0	0	0	0	0	0	0
Cc1ccc(C)c(N2CCN(CCCc3ccccc3)CC2)c1	0	0	0	0	0	0	0	0	0
O=c1c(/C=N/OCc2ccc(Cl)cc2Cl)c[nH]n1-c1cccc(Cl)n1	0	7	0	0	0	0	0	0	0
Cc1cc(C(=O)OCC(=O)N(C)c2ccccc2)ccc1[N+](=O)[O-]	0	0	0	0	0	0	-	-	-
COc1cccc(OCc2cc(C(=O)N3CCN(C)C(c4ccccc4)C3)no2)c1 (stereo not drawn)	0	0	0	0	0	0	0	0	0
O=C(O)c1ccc(-c2cccc([N+](=O)[O-])c2)o1	0	0	0	0	0	0	-	-	-
COC(=O)c1ccccc1NC(=O)C1CCCN(S(=O)(=O)c2ccccc2)C1 (stereo not drawn)	0	0	0	0	0	0	0	0	0
CCCC(=O)NC(Nc1cccc(C(F)(F)F)c1)C(Cl)(Cl)Cl (stereo not drawn)	0	8	-8.8	0	0	0	32%	0	26%
COC(=O)CC1(C(=O)OC)Oc2ccc(Br)cc2C(=O)N1c1cc(Cl)c(Cl)cc1Cl (stereo not drawn)	0	0	-8.6	0	0	0	25%	0	42%
O=[N+]([O-])c1cc(Cl)ccc1N1CCN(c2ccccc2O)CC1	0	0	-8.5	0	0	0	0	0	25%
